Measured values of several laboratories.
Protocols differ between the studies behind these lines.
Cell line: HepG2
Read-out: cell growth or viability

SMILES	assay	setting	CC50
CCCCCNC[C@@H](O)c1cc(Cl)cc2c1-c1ccc(Cl)cc1C2		48 h	6 µM
Cn1nc2c(=O)n(C3CC3)ncc2c1[C@](O)(c1cnc(C(F)(F)F)c(Cl)c1)C(F)(F)F	ATP luminescence		38 µM
NC1=CC2=NCCc3c[nH]c(c32)C1=O	MTT	72 h	0.1 µM
Cn1nc2c(=O)n(C3CC3)cnc2c1[C@](O)(c1cnc(C(F)(F)F)c(Cl)c1)C(F)(F)F	ATP luminescence		> 50 µM
COCC(=O)N1CCC[C@H](C(=O)NCc2nc(-c3ccc(OC)cc3)cs2)C1	ATP luminescence	96 h	> 50 µM
CCCCCCNC[C@@H](O)c1cc(Cl)cc2c1-c1ccc(Cl)cc1C2		48 h	6.3 µM
Cn1cc2c3c1C(=O)C(NCCc1ccc(O)cc1)=CC3=NCC2	MTT	72 h	1 µM
O[C@@H](CN[C@H](COCC1CC1)Cc1ccccc1)c1cc(Cl)cc2c1-c1ccc(Cl)cc1C2		48 h	13.8 µM
Cn1cc2c3c1C(=O)C(NCCc1ccc(O)cc1)=CC3=[N+](C)CC2	MTT	72 h	0.5 µM
COCC(=O)N1CCC[C@H](C(=O)NCc2nc(-c3cccnc3)cs2)C1	ATP luminescence	96 h	> 50 µM
CCCCCCCNC[C@@H](O)c1cc(Cl)cc2c1-c1ccc(Cl)cc1C2		48 h	5 µM
COCC(=O)N1CCC[C@@H](C(=O)NCc2nc(-c3ccccc3)cs2)C1	ATP luminescence	96 h	> 50 µM
COC1=CC2=[N+](C)CCc3c[nH]c(c32)C1=O	MTT	72 h	12.5 µM
CCOCC(=O)N1CCC[C@H](C(=O)NCc2nc(-c3ccc(C)nc3)cs2)C1	ATP luminescence	96 h	> 50 µM
O=C1C(NCCc2ccc(O)cc2)=CC2=NCCc3c[nH]c1c32	MTT	72 h	4 µM
